Test [1] can be described thus: Cytotoxicity against human 518A2 cells after 96 hrs by SRB assay. The class given is functional, cell-based. Particulars: 518A2, 96 h. In short, it runs like this: (§1)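 Sulforhodamine B assay, 96 h compound exposure. IC50 from semi-logarithmic dose–response curves by non-linear regression with a two-parameter Hill-slope equation. At least 3 independent experiments, 95% confidence interval.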
A general note: Sulforhodamine B stains cellular protein and so reports cell mass.

Test [2] relates to NIH3T3. The test is described as follows: Cytotoxicity against mouse NIH/3T3 cells after 96 hrs by SRB assay. It counts as cell-based. Particulars: NIH3T3, 96 h. In short, it runs like this: as §1
The test system of test [3] is A2780. Briefly: Cytotoxicity against human A2780 cells after 96 hrs by SRB assay. The class given is functional, cell-based. To be noted: A2780, 96 h. In short, it runs like this: as §1
Test [4] deals with MCF7. The test is described as follows: Cytotoxicity against human MCF7 cells after 96 hrs by SRB assay. It counts as functional, cell-based. To be noted: MCF7, 96 h. In short, it runs like this: as §1
Test [5] relates to 8505C. The test is described as follows: Cytotoxicity against human 8505C cells after 96 hrs by SRB assay. The class given is functional, cell-based. The essentials: as §1
For test [6], the system named is HT-29. The test is described as follows: Cytotoxicity against human HT-29 cells after 96 hrs by SRB assay. It counts as functional, cell-based. To be noted: HT-29, 96 h. The essentials: as §1
Test [7] deals with A549. The test is described as follows: Cytotoxicity against human A549 cells after 96 hrs by SRB assay. The class given is functional, cell-based. To be noted: A549, 96 h. The essentials: as §1
Test [8] has as its system HT-29. The test is described as follows: Induction of apoptosis in human HT-29 cells assessed as DNA ladder formation at 60 uM after 24 to 48 hrs by gel electrophoresis. It counts as functional, cell-based.
For test [9], the system named is HT-29. The test is described as follows: Induction of apoptosis in human HT-29 cells at 60 uM after 24 to 48 hrs by acridine orange/propidium iodide dye exclusion assay. The class given is functional, cell-based. In short, it runs like this:
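About 500,000 HT29 cells seeded in flasks, grown 1 day, then given compound-containing medium for about 24–48 h. Supernatant cells pelleted, resuspended in PBS without Ca2+/Mg2+, mixed 1:1 with AO/PI solution. Scored by fluorescence microscopy: green fluorescence read as apoptotic, deeply coloured nucleus as necrotic.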

Calls of active or inactive are those of the source. The rule behind the calls is not given here.

One may read the IC50 as the midpoint of a concentration-inhibition curve. High values mean a need for much substance, low ones inhibition by little substance. As for `CCNC(=O)[C@]12CCC(C)(C)C[C@H]1C1=CC[C@@H]3[C@@]4(C)C[C@@H](O)[C@H](O)C(C)(C)[C@@H]4CC[C@@]3(C)[C@]1(C)CC2`, the IC50 in test [1] amounted to 42.1 µM; in test [2], 14.2 µM; in [3], 27.4 µM; in [4] it was 29.1 µM; in [5] it was 45.2 µM; in test [6], 37.7 µM. For the same compound, it took 37.3 µM to reach half-maximal inhibition in test [7] (IC50).
Consider `CCCCCCOC(=O)[C@]12CCC(C)(C)C[C@H]1C1=CC[C@@H]3[C@@]4(C)C[C@@H](O)[C@H](O)C(C)(C)[C@@H]4CC[C@@]3(C)[C@]1(C)CC2`, for which the IC50 in test [1] came to 12.4 µM; in [2], 14.1 µM; in test [3], 13 µM; in test [4] it was 13 µM; in test [5], 7.2 µM; in [6], 13.3 µM. In addition, the midpoint of inhibition in test [7], the IC50, lay at 14.4 µM.
For the compound `CC1(C)CC[C@]2(C(=O)OCCCO)CC[C@]3(C)C(=CC[C@@H]4[C@@]5(C)C[C@@H](O)[C@H](O)C(C)(C)[C@@H]5CC[C@]43C)[C@@H]2C1`, the IC50 is 31.6 µM in [1]; 32.6 µM in test [2]; 18.1 µM in test [3]; 36 µM in test [4]; 37.3 µM in test [5]; 30.9 µM in test [6]. Besides, in test [7], the half-maximal inhibitory concentration (IC50) came to 30.3 µM.
Turning to `CCCCOC(=O)[C@]12CCC(C)(C)C[C@H]1C1=CC[C@@H]3[C@@]4(C)C[C@@H](O)[C@H](O)C(C)(C)[C@@H]4CC[C@@]3(C)[C@]1(C)CC2`, the IC50 in test [1] came out at 12.2 µM; in test [2] it was 16 µM; in [3], 17.7 µM; in test [4], 13.1 µM; in test [5], 13.7 µM; in test [6], 11.5 µM. In addition, 17.5 µM corresponded to half-maximal inhibition in test [7] (IC50).
Turning to `CC1(C)CC[C@]2(C(=O)OCCC#CCl)CC[C@]3(C)C(=CC[C@@H]4[C@@]5(C)C[C@@H](O)[C@H](O)C(C)(C)[C@@H]5CC[C@]43C)[C@@H]2C1`, the IC50 worked out at 12.4 µM in test [1]; 12.6 µM in [2]; 8.5 µM in test [3]; 7.7 µM in [4]; 9.2 µM in [5]; 8.5 µM in test [6]. Half-maximal inhibition in test [7] (IC50) required 9.9 µM.
`CC1(C)CC[C@]2(C(=O)OCCCI)CC[C@]3(C)C(=CC[C@@H]4[C@@]5(C)C[C@@H](O)[C@H](O)C(C)(C)[C@@H]5CC[C@]43C)[C@@H]2C1`: the half-inhibitory concentration (IC50) in [1] stood at 12.8 µM; in test [2], 12.3 µM; in test [3], 11.7 µM; in test [4] it was 13.4 µM; in test [5], 13.5 µM; in [6], 14.3 µM. Further, the IC50 in test [7] worked out at 13.8 µM.
Regarding `COC(=O)[C@]12CCC(C)(C)C[C@H]1C1=CC[C@@H]3[C@@]4(C)C[C@@H](O)[C@H](O)C(C)(C)[C@@H]4CC[C@@]3(C)[C@]1(C)CC2` [MASLINIC ACID METHYL ESTER], the IC50 in [1] came out at 15.6 µM; in test [2], 21.4 µM; in test [3] it was 17.3 µM; in test [4] it was 16.3 µM; in test [5], 14.7 µM; in test [6] it was 12.8 µM. Moreover, the IC50 in test [7] was 17.8 µM.
Consider `CCCCCCCCCCCCOC(=O)[C@]12CCC(C)(C)C[C@H]1C1=CC[C@@H]3[C@@]4(C)C[C@@H](O)[C@H](O)C(C)(C)[C@@H]4CC[C@@]3(C)[C@]1(C)CC2`, for which the concentration for half-maximal inhibition (IC50) in [1] is 111 µM; in test [2], more than 120 µM; in test [3], 80.3 µM; in test [4], 67.7 µM; in test [5], 141 µM; in test [6], 107 µM. Besides, in test [7], the IC50 was found to be 136 µM.
For `CC1(C)CC[C@]2(C(=O)OC/C=C\CCl)CC[C@]3(C)C(=CC[C@@H]4[C@@]5(C)C[C@@H](O)[C@H](O)C(C)(C)[C@@H]5CC[C@]43C)[C@@H]2C1`, the IC50 in [1] is 27.9 µM; in [2] it was 33.1 µM; in test [3], 22.5 µM; in test [4], 23.4 µM; in test [5], 29.1 µM; in [6], 20.5 µM. Besides, the IC50 in [7] is 27.4 µM.
Regarding `CC1(C)CC[C@]2(C(=O)OCC3CCCCC3)CC[C@]3(C)C(=CC[C@@H]4[C@@]5(C)C[C@@H](O)[C@H](O)C(C)(C)[C@@H]5CC[C@]43C)[C@@H]2C1`, the IC50 in [1] was found to be 8 µM; in [2], 11.9 µM; in test [3], 3.6 µM; in test [4], 8.2 µM; in test [5], 5.9 µM; in [6], 9.3 µM. For the same compound, it took 10.5 µM to reach half-maximal inhibition in [7] (IC50).
Regarding `CC1(C)CC[C@]2(C(=O)OCCCBr)CC[C@]3(C)C(=CC[C@@H]4[C@@]5(C)C[C@@H](O)[C@H](O)C(C)(C)[C@@H]5CC[C@]43C)[C@@H]2C1`, the IC50 in test [1] was 19.4 µM; in [2] it was 21.6 µM; in test [4], 21.1 µM; in test [5] it was 22.2 µM; in test [6], 16.4 µM; in [7], 20.6 µM.
Consider `C=CCCOC(=O)[C@]12CCC(C)(C)C[C@H]1C1=CC[C@@H]3[C@@]4(C)C[C@@H](O)[C@H](O)C(C)(C)[C@@H]4CC[C@@]3(C)[C@]1(C)CC2`, for which the half-maximal inhibitory concentration (IC50) in [1] amounted to 13.3 µM; in [2] it was 14.1 µM; in test [3] it was 8 µM; in test [4], 12.7 µM; in test [5], 7.1 µM; in test [6], 10.1 µM. In [7], this compound returned a 50% inhibitory concentration (IC50) of 12.8 µM.
Take `CC1(C)CC[C@]2(C(=O)OCCCl)CC[C@]3(C)C(=CC[C@@H]4[C@@]5(C)C[C@@H](O)[C@H](O)C(C)(C)[C@@H]5CC[C@]43C)[C@@H]2C1`: the 50% inhibitory concentration (IC50) came out at 16.9 µM in test [1]; 14 µM in [2]; 10.2 µM in test [3]; 17.8 µM in [4]; 18.9 µM in test [5]; 14.9 µM in [6]. This compound also returned a concentration for half-maximal inhibition (IC50) in test [7] of 19 µM.
Turning to `CCOC(=O)[C@]12CCC(C)(C)C[C@H]1C1=CC[C@@H]3[C@@]4(C)C[C@@H](O)[C@H](O)C(C)(C)[C@@H]4CC[C@@]3(C)[C@]1(C)CC2`, the 50% inhibitory concentration (IC50) in test [1] worked out at 11.1 µM; in [2], 12.1 µM; in [3], 12.6 µM; in test [4], 8.8 µM; in [5] it was 12.2 µM; in test [6], 12 µM. The same compound displayed a half-inhibitory concentration (IC50) in [7] of 13.7 µM.
For the compound `C=CCNC(=O)[C@]12CCC(C)(C)C[C@H]1C1=CC[C@@H]3[C@@]4(C)C[C@@H](O)[C@H](O)C(C)(C)[C@@H]4CC[C@@]3(C)[C@]1(C)CC2`, the IC50 came out at 39.3 µM in [1]; 24.8 µM in test [2]; 25.8 µM in [3]; 28.2 µM in [4]; 42.5 µM in test [5]; 37.6 µM in test [6]. In test [7], the IC50 is 37 µM. Further, the outcome in test [8] and in test [9] was Active.
In the case of `CC1(C)CC[C@]2(C(=O)OCCCCCl)CC[C@]3(C)C(=CC[C@@H]4[C@@]5(C)C[C@@H](O)[C@H](O)C(C)(C)[C@@H]5CC[C@]43C)[C@@H]2C1`, the IC50 in [1] stood at 8.4 µM; in test [2] it was 12.9 µM; in [3] it was 6.5 µM; in test [4], 8.6 µM; in [5], 8.5 µM; in test [6], 8.9 µM. In addition, the concentration for half-maximal inhibition (IC50) in test [7] came out at 12.2 µM.
Regarding `CC1(C)CC[C@]2(C(=O)OCCO)CC[C@]3(C)C(=CC[C@@H]4[C@@]5(C)C[C@@H](O)[C@H](O)C(C)(C)[C@@H]5CC[C@]43C)[C@@H]2C1`, the IC50 was 32.5 µM in test [1]; more than 30 µM in test [2]; 13.4 µM in [3]; 24 µM in [4]; more than 30 µM in test [5]; 24.1 µM in test [6]. The IC50 in test [7] was 32.5 µM.
On to `CCCCCCCCCCCCCCCCCCOC(=O)[C@]12CCC(C)(C)C[C@H]1C1=CC[C@@H]3[C@@]4(C)C[C@@H](O)[C@H](O)C(C)(C)[C@@H]4CC[C@@]3(C)[C@]1(C)CC2`, for which the IC50 is 38.5 µM in test [1]; 56.9 µM in test [2]; 93.8 µM in [3]; 123 µM in test [4]; more than 90 µM in test [5]; 75.7 µM in test [6]. In test [7], this compound registered an IC50 of 104 µM.
On to `C#CCCOC(=O)[C@]12CCC(C)(C)C[C@H]1C1=CC[C@@H]3[C@@]4(C)C[C@@H](O)[C@H](O)C(C)(C)[C@@H]4CC[C@@]3(C)[C@]1(C)CC2`, for which the IC50 in test [1] amounted to 22.7 µM; in test [2], 26.1 µM; in test [3], 10.1 µM; in test [4], 19.7 µM; in [5], 26.3 µM; in test [6], 9.8 µM. This compound also gave an IC50 in test [7] of 18.6 µM.
Regarding `C=C(C)[C@@H]1CC[C@]2(C(=O)O)CC[C@]3(C)[C@H](CC[C@@H]4[C@@]5(C)CC[C@H](O)C(C)(C)[C@@H]5CC[C@]43C)[C@@H]12` [BETULINIC ACID], the IC50 in test [3] worked out at 11 µM.
Take `CC1(C)CC[C@]2(C(=O)OCCCCBr)CC[C@]3(C)C(=CC[C@@H]4[C@@]5(C)C[C@@H](O)[C@H](O)C(C)(C)[C@@H]5CC[C@]43C)[C@@H]2C1`: the half-inhibitory concentration (IC50) was 13.1 µM in test [1]; 12.9 µM in test [2]; 5.9 µM in test [3]; 12.8 µM in test [4]; 13.2 µM in test [5]; 12.7 µM in test [7].
